Source: the M2OR odorant receptor database
Where a chain is given by its changes, count along the chain named.

Experiments:
Details in all cases: stereoisomer not certain
O5AP2 A105T = test system: T1, O5AP2 A105T
T1 sequence (whole entry): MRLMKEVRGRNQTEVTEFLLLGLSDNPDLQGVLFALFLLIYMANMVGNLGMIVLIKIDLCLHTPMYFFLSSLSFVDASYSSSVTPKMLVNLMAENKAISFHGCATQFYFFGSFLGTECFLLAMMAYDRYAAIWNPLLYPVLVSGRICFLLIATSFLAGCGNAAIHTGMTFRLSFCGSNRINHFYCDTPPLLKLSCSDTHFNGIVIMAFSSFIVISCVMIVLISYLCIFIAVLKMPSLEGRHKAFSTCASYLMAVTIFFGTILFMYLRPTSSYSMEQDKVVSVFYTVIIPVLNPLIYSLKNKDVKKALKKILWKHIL
How it was run: (§1)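 Values were gathered from published papers (main text and supplementary material), with extra details requested from the original authors when needed, and checked for typos and inconsistencies. Each receptor–molecule pair is called responsive (active) if the original authors judged the measured signal statistically different from baseline, and non-responsive (inactive) otherwise. Assay methods varied by source, often transient mammalian cell-line luciferase assays. Recorded details include cell line, G-protein, co-transfected protein and tags.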

O5AU1 = test system: T2, O5AU1
T2 sequence (whole entry): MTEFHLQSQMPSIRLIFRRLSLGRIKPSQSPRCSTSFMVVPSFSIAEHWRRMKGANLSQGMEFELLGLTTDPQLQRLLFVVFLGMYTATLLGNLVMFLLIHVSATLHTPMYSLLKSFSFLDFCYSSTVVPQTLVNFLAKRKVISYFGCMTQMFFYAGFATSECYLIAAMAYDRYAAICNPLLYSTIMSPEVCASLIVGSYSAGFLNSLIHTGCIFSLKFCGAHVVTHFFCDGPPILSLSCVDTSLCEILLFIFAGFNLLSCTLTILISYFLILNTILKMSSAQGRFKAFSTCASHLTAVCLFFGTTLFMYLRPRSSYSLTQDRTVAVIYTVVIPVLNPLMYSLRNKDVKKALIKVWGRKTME
How it was run: as §1

O5H14 = test system: T3, O5H14
T3 sequence (whole entry): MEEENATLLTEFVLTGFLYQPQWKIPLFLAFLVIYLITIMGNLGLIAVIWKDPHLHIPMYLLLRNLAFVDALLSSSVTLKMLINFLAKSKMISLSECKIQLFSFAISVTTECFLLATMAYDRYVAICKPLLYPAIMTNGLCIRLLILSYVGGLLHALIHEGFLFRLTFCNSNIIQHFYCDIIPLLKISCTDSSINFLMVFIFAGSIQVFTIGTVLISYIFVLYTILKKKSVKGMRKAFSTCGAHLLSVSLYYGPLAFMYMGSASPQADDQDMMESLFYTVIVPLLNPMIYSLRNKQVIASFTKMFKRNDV
How it was run: as §1

O5H15 V108I S148T T167S = test system: T4, O5H15 V108I S148T T167S
T4 sequence (whole entry): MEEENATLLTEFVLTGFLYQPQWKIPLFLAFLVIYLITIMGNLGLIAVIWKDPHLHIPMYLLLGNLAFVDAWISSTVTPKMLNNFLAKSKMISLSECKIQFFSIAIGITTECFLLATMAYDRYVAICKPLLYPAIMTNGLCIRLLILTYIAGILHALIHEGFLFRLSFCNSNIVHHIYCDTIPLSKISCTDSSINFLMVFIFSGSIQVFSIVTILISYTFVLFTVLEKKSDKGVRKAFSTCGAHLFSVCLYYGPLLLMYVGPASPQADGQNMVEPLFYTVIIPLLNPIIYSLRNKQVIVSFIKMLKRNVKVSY
How it was run: as §1

O6C65 T222A = test system: T5, O6C65 T222A
T5 sequence (whole entry): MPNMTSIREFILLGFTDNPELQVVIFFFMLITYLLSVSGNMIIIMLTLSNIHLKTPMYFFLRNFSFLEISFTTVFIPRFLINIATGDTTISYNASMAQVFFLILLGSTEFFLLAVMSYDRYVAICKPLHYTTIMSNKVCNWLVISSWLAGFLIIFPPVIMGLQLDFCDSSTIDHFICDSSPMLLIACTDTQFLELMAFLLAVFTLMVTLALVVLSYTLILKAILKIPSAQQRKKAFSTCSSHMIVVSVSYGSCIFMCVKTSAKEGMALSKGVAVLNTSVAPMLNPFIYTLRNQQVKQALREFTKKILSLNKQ
How it was run: as §1

O6C70 L181P = test system: T6, O6C70 L181P
T6 sequence (whole entry): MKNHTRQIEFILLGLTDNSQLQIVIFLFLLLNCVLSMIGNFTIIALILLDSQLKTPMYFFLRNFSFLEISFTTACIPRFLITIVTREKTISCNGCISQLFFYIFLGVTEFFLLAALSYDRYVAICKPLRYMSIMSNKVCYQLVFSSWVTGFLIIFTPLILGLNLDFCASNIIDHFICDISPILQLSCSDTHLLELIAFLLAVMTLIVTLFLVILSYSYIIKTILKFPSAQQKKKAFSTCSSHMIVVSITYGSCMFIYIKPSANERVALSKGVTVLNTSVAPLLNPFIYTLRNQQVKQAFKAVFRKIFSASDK
How it was run: as §1

O7E24 S193F P242S = test system: T7, O7E24 S193F P242S
T7 sequence (whole entry): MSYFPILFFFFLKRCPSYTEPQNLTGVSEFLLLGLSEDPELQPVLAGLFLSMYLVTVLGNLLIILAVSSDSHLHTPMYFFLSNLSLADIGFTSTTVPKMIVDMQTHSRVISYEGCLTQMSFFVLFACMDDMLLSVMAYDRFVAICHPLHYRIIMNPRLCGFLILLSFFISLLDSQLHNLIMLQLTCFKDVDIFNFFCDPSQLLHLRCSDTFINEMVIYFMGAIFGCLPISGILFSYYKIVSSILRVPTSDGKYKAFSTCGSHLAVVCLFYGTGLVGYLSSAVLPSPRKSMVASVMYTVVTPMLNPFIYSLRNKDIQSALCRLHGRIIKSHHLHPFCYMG
How it was run: as §1

O7E24 = test system: T8, O7E24
T8 sequence (whole entry): T7 sequence (whole entry) with F193S
How it was run: as §1

OR10A2 (Homo sapiens) = target: T9, OR10A2 (Homo sapiens) (UniProt Q9H208)
T9 sequence (whole entry): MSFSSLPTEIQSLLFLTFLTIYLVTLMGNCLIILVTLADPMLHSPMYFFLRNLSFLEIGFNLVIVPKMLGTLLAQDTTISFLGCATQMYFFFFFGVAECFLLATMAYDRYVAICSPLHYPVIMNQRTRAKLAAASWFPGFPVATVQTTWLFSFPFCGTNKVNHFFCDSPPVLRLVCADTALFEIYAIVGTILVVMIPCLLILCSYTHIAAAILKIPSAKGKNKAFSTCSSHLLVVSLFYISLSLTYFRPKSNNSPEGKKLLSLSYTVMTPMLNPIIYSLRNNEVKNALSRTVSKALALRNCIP
How it was run: as §1

OR10A3 (Homo sapiens) = target: T10, OR10A3 (Homo sapiens) (UniProt P58181)
T10 sequence (whole entry): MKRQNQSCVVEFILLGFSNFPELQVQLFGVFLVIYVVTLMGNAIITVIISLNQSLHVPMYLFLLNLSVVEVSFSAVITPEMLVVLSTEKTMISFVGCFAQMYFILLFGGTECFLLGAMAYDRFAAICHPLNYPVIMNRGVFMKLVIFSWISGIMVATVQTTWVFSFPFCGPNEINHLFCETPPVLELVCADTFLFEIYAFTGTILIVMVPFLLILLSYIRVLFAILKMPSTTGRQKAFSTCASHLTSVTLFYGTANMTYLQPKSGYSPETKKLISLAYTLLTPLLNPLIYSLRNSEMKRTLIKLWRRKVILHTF
How it was run: as §1

OR10A4 (Homo sapiens) = target: T11, OR10A4 (Homo sapiens) (UniProt Q9H209)
T11 sequence (whole entry): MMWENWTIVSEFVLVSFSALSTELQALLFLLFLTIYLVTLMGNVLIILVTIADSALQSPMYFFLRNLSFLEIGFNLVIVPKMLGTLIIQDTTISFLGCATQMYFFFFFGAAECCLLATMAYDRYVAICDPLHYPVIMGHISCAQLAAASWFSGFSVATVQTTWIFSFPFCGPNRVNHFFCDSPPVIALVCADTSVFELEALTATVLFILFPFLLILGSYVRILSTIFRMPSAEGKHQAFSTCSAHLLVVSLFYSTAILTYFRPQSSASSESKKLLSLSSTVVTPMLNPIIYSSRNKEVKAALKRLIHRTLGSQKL
How it was run: as §1

OR10A5 (Homo sapiens) = target: T12, OR10A5 (Homo sapiens) (UniProt Q9H207)
T12 sequence (whole entry): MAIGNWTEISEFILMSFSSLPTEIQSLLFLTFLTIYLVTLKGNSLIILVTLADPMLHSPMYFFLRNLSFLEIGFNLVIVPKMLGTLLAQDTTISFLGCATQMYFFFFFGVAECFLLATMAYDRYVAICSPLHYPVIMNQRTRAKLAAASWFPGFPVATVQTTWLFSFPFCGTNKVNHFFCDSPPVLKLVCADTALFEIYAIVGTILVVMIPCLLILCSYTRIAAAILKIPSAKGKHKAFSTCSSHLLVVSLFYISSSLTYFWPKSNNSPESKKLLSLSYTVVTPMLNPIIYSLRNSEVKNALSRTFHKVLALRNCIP
How it was run: as §1

OR10A6 (Homo sapiens) = target: T13, OR10A6 (Homo sapiens) (UniProt Q8NH74)
T13 sequence (whole entry): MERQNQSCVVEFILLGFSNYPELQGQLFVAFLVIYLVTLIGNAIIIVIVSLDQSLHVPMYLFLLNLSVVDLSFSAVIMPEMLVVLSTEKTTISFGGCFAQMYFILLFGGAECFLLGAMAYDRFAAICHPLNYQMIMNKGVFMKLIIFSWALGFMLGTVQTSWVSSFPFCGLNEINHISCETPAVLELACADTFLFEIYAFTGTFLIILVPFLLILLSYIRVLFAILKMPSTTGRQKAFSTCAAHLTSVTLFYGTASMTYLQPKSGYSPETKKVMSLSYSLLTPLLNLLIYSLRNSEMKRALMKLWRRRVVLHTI
How it was run: as §1

OR10A7 (Homo sapiens) = target: T14, OR10A7 (Homo sapiens) (UniProt Q8NGE5)
T14 sequence (whole entry): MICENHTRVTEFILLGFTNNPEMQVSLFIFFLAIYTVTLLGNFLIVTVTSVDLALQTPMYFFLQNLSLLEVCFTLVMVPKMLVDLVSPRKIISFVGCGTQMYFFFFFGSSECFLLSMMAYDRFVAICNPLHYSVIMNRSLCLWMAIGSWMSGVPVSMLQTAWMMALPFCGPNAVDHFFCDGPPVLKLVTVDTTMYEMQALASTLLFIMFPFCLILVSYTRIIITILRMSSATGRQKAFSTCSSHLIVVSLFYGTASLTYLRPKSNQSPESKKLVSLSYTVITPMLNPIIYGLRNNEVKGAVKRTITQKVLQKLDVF
How it was run: as §1

OR10AD1 (Homo sapiens) = target: T15, OR10AD1 (Homo sapiens) (UniProt Q8NGE0)
T15 sequence (whole entry): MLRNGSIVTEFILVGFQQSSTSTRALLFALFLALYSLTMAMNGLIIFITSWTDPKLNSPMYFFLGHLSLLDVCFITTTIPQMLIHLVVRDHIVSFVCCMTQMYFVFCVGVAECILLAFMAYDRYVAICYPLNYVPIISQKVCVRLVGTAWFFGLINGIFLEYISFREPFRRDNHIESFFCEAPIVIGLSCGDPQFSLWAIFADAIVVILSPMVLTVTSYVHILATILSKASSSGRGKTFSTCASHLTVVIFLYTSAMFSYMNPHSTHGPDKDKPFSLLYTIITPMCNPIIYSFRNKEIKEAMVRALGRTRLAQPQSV
How it was run: as §1

OR10AG1 (Homo sapiens) = target: T16, OR10AG1 (Homo sapiens) (UniProt Q8NH19)
T16 sequence (whole entry): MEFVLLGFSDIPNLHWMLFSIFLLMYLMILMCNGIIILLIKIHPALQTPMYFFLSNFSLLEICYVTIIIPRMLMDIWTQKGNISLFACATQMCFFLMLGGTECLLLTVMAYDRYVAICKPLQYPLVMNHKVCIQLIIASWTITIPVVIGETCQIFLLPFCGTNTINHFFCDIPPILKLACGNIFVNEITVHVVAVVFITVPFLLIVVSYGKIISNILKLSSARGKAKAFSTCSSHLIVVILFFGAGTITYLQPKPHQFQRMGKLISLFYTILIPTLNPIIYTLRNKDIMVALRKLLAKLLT
How it was run: as §1

OR10C1 (Homo sapiens) = target: T17, OR10C1 (Homo sapiens) (UniProt Q96KK4)
T17 sequence (whole entry): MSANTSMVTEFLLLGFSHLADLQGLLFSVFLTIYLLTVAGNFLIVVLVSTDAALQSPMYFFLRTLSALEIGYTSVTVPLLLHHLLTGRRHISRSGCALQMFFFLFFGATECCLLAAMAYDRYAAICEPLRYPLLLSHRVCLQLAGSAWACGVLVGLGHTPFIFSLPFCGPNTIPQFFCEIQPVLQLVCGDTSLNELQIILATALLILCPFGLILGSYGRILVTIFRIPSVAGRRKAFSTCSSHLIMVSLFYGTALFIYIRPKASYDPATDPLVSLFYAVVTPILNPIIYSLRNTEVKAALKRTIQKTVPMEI
How it was run: as §1

OR10D3 (Homo sapiens) = target: T18, OR10D3 (Homo sapiens) (UniProt Q8NH80)
T18 sequence (whole entry): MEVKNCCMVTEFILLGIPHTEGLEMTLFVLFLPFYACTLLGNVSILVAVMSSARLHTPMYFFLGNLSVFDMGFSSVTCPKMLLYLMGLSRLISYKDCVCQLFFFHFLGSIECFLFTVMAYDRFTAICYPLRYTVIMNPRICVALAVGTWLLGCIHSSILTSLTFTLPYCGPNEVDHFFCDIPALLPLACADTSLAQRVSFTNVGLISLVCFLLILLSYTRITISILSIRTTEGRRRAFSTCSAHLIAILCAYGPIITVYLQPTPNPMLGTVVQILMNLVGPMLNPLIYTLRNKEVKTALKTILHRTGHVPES
How it was run: as §1

Measured: odorant receptor agonist call

CCCC(S)CCOC(C)=O (stereo not drawn)
inactive: all assays above
